A selection: hits, their analogues and other compounds. The true share with any hit is near 1.4%.
FXIa inh: inhibitors of human coagulation factor XIa. hit rate 0.14% among 220,000. purified FXIa, Boc-Glu-Ala-Arg-AMC fluorogenic substrate. P03951. inhibition, % at 5 µM. AID 798;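 active = inhibition of at least 40%; inactive = inhibition below 40%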;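 also: fluorescence of freed AMC excited at 355 nm; 0% = enzyme without compound and 100% = no enzyme blank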
Target sequence (P03951 19-387 limits assumed): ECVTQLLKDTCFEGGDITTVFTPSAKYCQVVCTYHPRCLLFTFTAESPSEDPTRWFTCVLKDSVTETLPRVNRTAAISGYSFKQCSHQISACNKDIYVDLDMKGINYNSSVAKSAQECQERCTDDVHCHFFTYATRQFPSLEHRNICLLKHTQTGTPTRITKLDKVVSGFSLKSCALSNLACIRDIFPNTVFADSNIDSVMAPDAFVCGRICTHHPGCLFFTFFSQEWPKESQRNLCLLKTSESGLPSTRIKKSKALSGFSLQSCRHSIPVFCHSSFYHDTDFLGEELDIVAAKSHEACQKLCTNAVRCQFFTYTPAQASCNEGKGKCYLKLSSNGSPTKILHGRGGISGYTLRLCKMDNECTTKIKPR
Target sequence (P03951 388-625 limits assumed): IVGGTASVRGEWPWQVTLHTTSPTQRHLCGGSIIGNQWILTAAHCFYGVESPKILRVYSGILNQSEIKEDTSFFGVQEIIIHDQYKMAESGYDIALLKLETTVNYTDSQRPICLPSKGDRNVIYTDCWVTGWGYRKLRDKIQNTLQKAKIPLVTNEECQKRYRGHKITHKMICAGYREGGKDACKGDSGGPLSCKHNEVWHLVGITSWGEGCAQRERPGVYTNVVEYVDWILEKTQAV
KLK5 inh: kallikrein 5 (human) inhibition; recombinant hK5, fluorogenic AMC substrate cleavage; Q9Y337; hit rate 0.59% among 210,000; AID 873; inhibition, % at 5 µM;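 active = inhibition of 40% or more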;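 also: 0% = enzyme controls without compound and 100% = no-enzyme blanks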
thrombin 1536: blocks human thrombin protease activity. inhibition, % at 5 µM. alpha-thrombin, Boc-VPR-AMC fluorogenic substrate cleavage. hit rate 0.26% among 220,000. P00734;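 active = inhibition at or above 40%; inactive = inhibition below 40%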;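 also: 0% = enzyme with no compound and 100% = wells without enzyme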
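signal = AMC fluorescence, 355/460 nm | material = human alpha-thrombin enzyme | control set = enzyme without compound as high, wells lacking enzyme as low | times = reaction at room temperature | read-out basis = percent inhibition scaled between no-compound controls and no-enzyme blanks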
Calpain2 inh: blocks pig calpain II enzyme activity; purified calpain II, fluorogenic peptide substrate, 30 min; inhibition, % at 16 µM; hit rate 0.37% among 220,000; AID 1236;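 active = inhibition above about 50%, limit read from the data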
FXIIa inh: blocks human coagulation factor XIIa protease activity; P00748; purified FXIIa, Boc-QGR-AMC fluorogenic substrate, 2 h; inhibition, % at 5 µM; hit rate 0.3% among 220,000; in the data active = inhibition above about 40%;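 also: 0% = enzyme with no compound and 100% = blank without enzyme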
An asterisk follows results filed as active; / = no result given.

SMILES	FXIa inh	KLK5 inh	thrombin 1536	Calpain2 inh	FXIIa inh
CC(=O)Nc1ccc(C(=O)Nc2ccc3c(c2)OCO3)cc1	8	41*	20	-7	31
CCn1cc(C(=O)NCCc2ccccc2)c(=O)c2cc(S(=O)(=O)N3CCCC3)ccc21	-2	-4	31	23	4
Cc1cc(/C=C2\SC(=S)N(C)C2=O)c(C)n1-c1cccc(O)c1	65*	24	5	9	7
O=C(NN=C1CCN(Cc2ccccc2)CC1)C(O)c1ccccc1 (stereo unspecified)	-1	-15	-12	-6	4
COc1cccc(NC(=O)Nc2ccccc2SC)c1	31	23	27	19	102*
Nc1ccnn1Cc1cccs1	8	79*	22	20	43*
Cc1nonc1C1CCCN1Cc1nc(-c2ccccc2Cl)oc1C (stereo unspecified)	4	/	1	-17	10
CCC(=O)n1nc(-c2ccc(OC)cc2)nc1SC	6	-7	28	6	11
CCOC(=O)CN1CC23C=CC(O2)C(C(=O)Nc2ccc4c(c2)OCO4)C3C1=O (stereo unspecified)	2	1	-3	2	9
O=[N+]([O-])c1cccc(-c2cc3cccc[n+]3cc2-c2cccc([N+](=O)[O-])c2)c1	9	46*	32	22	15
N/C(=N\OC(=O)c1ccc(Cl)cc1Cl)c1ccccn1	31	53*	-4	17	29
COc1cc(NC(C(=O)Nc2cccc(C(C)=O)c2)c2ccccc2)cc(OC)c1OC (stereo unspecified)	4	-8	0	-25	10
CCc1cccc(CC)c1NC(=S)NCC(c1cccnc1)N(C)C (stereo unspecified)	-5	0	-5	-17	7
O=C(Nc1cccc([N+](=O)[O-])c1)c1ccc(-c2ccccc2)cc1	0	1	3	-10	12
Cc1c(Cl)cccc1Nc1nc(N)nc(CN2CCc3ccccc3C2)n1	27	-26	0	24	43*
C=CCNC(=S)N/N=C/c1ccc(C)c([N+](=O)[O-])c1	41*	62*	24	52*	106*
CCOC(=O)c1c(C)nc2sc3c(=O)n(-c4ccc(C(C)=O)cc4)cnc3c2c1-c1ccc(OC)cc1	0	-24	17	-109	5
O=C1C=C(Nc2ccccc2)C(=O)c2ccccc21	-1	-1	-9	57*	7
CC(=O)n1nc(-c2cccc(C)c2)nc1SCC(=O)Nc1ccccc1	-1	-6	77*	-12	13
COC(=O)c1ccc2nc(NC(=O)C(C)(C)C)sc2c1	30	16	19	91*	30
Cc1nc(N2CCN(Cc3ccccc3)CC2)nc2c1C(=O)CC(C)C2 (stereo unspecified)	0	6	-6	68*	3
CNC(=O)/C(C#N)=C/c1c(N(Cc2ccccc2)Cc2ccccc2)nc2c(C)cccn2c1=O	10	49*	25	20	24
CSc1cccc(NC(=S)N(Cc2ccccc2)Cc2cccnc2)c1	-1	-19	3	1	-3
CSc1ccccc1NC(=O)c1cc(-c2cccnc2)nc2ccc(Br)cc12	-6	-24	1	-124	-6
Nc1nc(NCCN2CCOCC2)nc(NCc2ccccc2)c1[N+](=O)[O-]	-1	1	5	8	9
SMILES	FXIa inh	KLK5 inh	thrombin 1536	Calpain2 inh	FXIIa inh
Cc1ccc(S(=O)(=O)Nc2ccc3c(c2)c2c(n3S(=O)(=O)c3ccc(C)cc3)CCCC2=O)cc1	14	68*	27	42	12
Cc1c(NC(=O)CN2CCCc3ccccc32)c(=O)n(-c2ccccc2)n1C	0	144*	17	16	15
Cc1nn(CC(=O)NCCCc2ccccc2)c(C)c1[N+](=O)[O-]	5	-2	-8	-18	7
O=C(NCc1ccc2c(c1)OCO2)c1c[nH]c2ccc(S(=O)(=O)N3CCOCC3)cc2c1=O	6	-12	55*	2	13
CSCCC(NC(=O)c1ccc(Br)cc1)C(=O)O (stereo unspecified)	-2	-4	-7	-32	5
CN(C)S(=O)(=O)Oc1ccsc1C(=O)Nc1cccc(Cl)c1	19	6	-1	29	47*
CCOc1ccc(Br)cc1-c1noc(-c2cccs2)n1	-5	48*	7	16	11
COc1ccc(N(C)S(=O)(=O)c2cccc(C(=O)NC3CCCC3)c2)cc1	-3	6	-7	-14	4
CCOc1cc(/C=N/Nc2ccc(C(=O)O)cc2)ccc1OC(=O)c1ccccc1C	4	6	2	82*	7
O=C1CCCc2c1[nH]c1c(Br)cccc21	-9	11	-3	-27	-6
O=c1cc(N2CCCCC2)c(-c2ccccc2)nn1Cc1ccccc1Cl	10	-3	5	23	14
CC(Cc1cccnc1)NC(=O)c1ccccc1OC1CCN(S(C)(=O)=O)CC1 (stereo unspecified)	-1	2	1	-15	4
COc1ccc(-n2c(=S)[nH]c3cc(C(=O)Nc4ccc(OC)c(OC)c4)ccc3c2=O)cc1	8	-39	2	60*	10
COc1ccc(CN(C(=O)COc2ccccc2)c2ccccc2C(=O)O)cc1	6	-3	-5	-19	4
CC1CCCN(Cc2cnc(Cl)s2)C1 (stereo unspecified)	9	-17	9	40	12
CCCCOc1ccc(Cc2n[nH]c(=S)n2N)cc1	6	-13	-7	17	9
Cn1cnnc1Sc1cc(N2CCN(S(=O)(=O)c3ccc4ccccc4c3)CC2)ccc1[N+](=O)[O-]	5	15	-4	-103	7
Cc1cccc(OCCN2C(=O)c3ccccc3C2=O)c1	-2	-2	-1	19	8
O=C(Nc1ccc2c(c1)OCO2)c1c(F)c(F)c(F)c(F)c1F	5	9	0	52*	10
COc1cccc(COc2nc3c(c(=O)n(C)c(=O)n3C)n2C)c1	20	-15	-2	76*	19
Cc1ccc(NS(=O)(=O)c2cc(C(=O)NCCSC3CCCCC3)ccc2C)cc1	-3	-5	-3	56*	7
O=C(c1ccco1)n1nc(-c2ccccc2)nc1NCc1ccco1	2	13	15	-32	-4
CCN(CC)C(=O)Cn1cc(SCC(=O)NC)c2ccccc21	-1	-6	-6	3	3
Cc1ccc(C(=O)Oc2ccccc2N2C(=O)C3CCCCC3C2=O)cc1 (stereo unspecified)	4	4	-2	-31	8
O=C(Nc1ccc(Cl)c(Cl)c1)OCCNC(=O)c1cccc(Cl)c1	-3	-20	-2	65*	6
SMILES	FXIa inh	KLK5 inh	thrombin 1536	Calpain2 inh	FXIIa inh
Cc1ccc(C)c(NC(=S)N(CCN(C)C)C(C)c2ccccn2)c1 (stereo unspecified)	0	-3	5	8	8
O=C(c1ccc([N+](=O)[O-])cc1)n1nc(-c2ccccc2)nc1NCc1ccccc1	3	13	87*	7	11
Cn1cc(Br)c(-c2cccc(NC(=O)CC(C)(C)CC(=O)O)c2)n1	-2	-1	-5	-13	7
O=C(c1cccnc1)N1CCN(c2ccccc2Cl)CC1	0	1	-2	-5	8
Cc1cc(C)c(S(=O)(=O)Nc2ccnc(-c3cccnc3)n2)c(C)c1	-24	18	-2	14	9
CN(C)c1ccc(C(=S)N2CCN(c3ccc([N+](=O)[O-])cc3)CC2)cc1	52*	31	13	21	49*

Source: PubChem BioAssay
